# This is a sample that favours compounds with a hit; in the whole collection about 3.4% have one here.
# MLL AF4-AF9 inh: inhibitors of AF4 peptide binding to AF9, primary screen, biochemical, AlphaScreen, biotin-AF4 peptide, FLAG-AF9, single point. AID 651704, 2012. inhibition, % at 10 µM. Protein AF-9 (Homo sapiens), P42568. 350,000 tested, 0.47% active;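 active means every replicate reaching a set inhibition limit, whatever the replicate mean, cut at about 25% in these data; inconclusive means mean inhibition reaches that limit but some replicates miss it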;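 further: 0% = plate neutral control median and 100% = total signal loss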
# E-selectin induc: E-selectin induction in HUVECs, primary screen, imaging, HUVEC, immunofluorescence imaging, single point | activation, % at 7.58 µM | normalized: neutral wells 0, TNF-alpha wells 100 | P16581 | 260,000 tested, 0.37% active;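 active means mean E-selectin-positive cell signal at least 10% of the positive control, reached in at least 60% of replicates, without over 20% cell loss; inconclusive means no rule given, readout overlaps actives, possibly toxicity-flagged; inactive means the rest, including those meeting only one limit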
# Target sequence (P16581 whole entry, looked up): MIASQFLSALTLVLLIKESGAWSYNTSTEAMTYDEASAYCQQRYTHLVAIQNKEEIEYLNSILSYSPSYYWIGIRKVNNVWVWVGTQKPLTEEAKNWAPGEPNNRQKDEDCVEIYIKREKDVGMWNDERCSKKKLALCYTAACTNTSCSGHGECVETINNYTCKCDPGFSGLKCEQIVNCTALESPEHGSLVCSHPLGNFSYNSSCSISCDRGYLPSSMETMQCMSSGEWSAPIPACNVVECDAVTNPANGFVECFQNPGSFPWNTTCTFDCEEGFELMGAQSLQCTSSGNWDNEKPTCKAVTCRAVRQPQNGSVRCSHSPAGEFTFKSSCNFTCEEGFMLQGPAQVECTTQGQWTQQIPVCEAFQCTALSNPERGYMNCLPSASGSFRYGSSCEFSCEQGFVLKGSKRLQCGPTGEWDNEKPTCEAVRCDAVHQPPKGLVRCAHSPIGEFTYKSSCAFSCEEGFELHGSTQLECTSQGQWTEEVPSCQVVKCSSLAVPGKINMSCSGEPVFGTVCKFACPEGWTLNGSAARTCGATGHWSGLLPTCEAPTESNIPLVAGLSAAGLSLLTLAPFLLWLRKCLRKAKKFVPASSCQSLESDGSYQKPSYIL
#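 Test system – human umbilical vein endothelial cells (HUVEC), E-selectin induction · Input – 3,000 HUVEC seeded per well · Buffer or medium – EGM-2, gelatin · Compound dosing – single-point compound dose · Detection – immunofluorescence imaging · Measure – percent E-selectin-positive cells · Controls – TNF-alpha high, DMSO low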
# ERAP1 HTS inh: human ERAP1 aminopeptidase inhibitors, primary screen, biochemical, single point, plate reader | recombinant ERAP1, Leu-AMC fluorescence, 60 min | inhibition, % at 10.7 µM | Endoplasmic reticulum aminopeptidase 1 (Homo sapiens), Q9NZ08 | AID 652197, 2013 | 340,000 tested, 0.15% active;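 active means mean replicate inhibition of at least 30%, or all replicates individually reaching that 30% level; inactive means mean below 30% and not every replicate reaching it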;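 further: 0% = neutral control wells and 100% = L-leucinethiol positive control wells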
# SIRT5 block: SIRT5 desuccinylase inhibitors, primary screen, biochemical, fluorescence imaging, single point, set 5. NAD-dependent protein deacylase sirtuin-5, mitochondrial (Homo sapiens), Q9NXA8. 330,000 tested, 1.1% active. inhibition, % at 15 µM. AID 652115, 2013. Purified SirT5, succinyl-peptide AMC, trypsin-coupled fluorescence; in the data active means inhibition above about 15%; inconclusive means no clear call, values can overlap the other calls
# S100A4 MyoIIA: inhibitors of S100A4-myosin IIA peptide binding, primary screen, biochemical, fluorescence polarization, TAMRA-MyoIIA peptide | Protein S100-A4 (Homo sapiens), P26447 | inhibition, % at 10.7 µM | 360,000 tested, 0.14% active;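 active means mean inhibition of at least 70% across replicates, with every replicate also reaching that level; inconclusive means mean inhibition reaches 70% but some replicates fall short; inactive means mean inhibition below 70%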
# Target sequence (P26447 whole entry, looked up): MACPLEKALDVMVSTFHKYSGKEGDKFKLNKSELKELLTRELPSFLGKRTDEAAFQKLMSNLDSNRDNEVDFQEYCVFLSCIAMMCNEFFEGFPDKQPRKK
#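 System – human S100A4 monomer protein, biochemical binding assay · Buffer or medium – Calcium-containing HEPES buffer, pH 7.2 · Timing – 5 min between mix addition and reading · Also added – TAMRA-labelled myosin IIA heavy-chain peptide probe, 5 nM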
# Ecoli rRNA inh: reduced GFP signal of wild-type E. coli, primary screen, bacterial rRNA inhibitor project, GFP/RFP fluorescence, OD600, single point. E. coli WT GFP vs humanized-ribosome RFP mutants, 24 h; active compounds read low; DMSO median 0, no signal -100. GFP signal change (wild-type ribosome), % (concentration not given with the values). 350,000 tested, 1.6% active. AID 720706, 2013;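 active means significant combined selectivity score with lowered wild-type GFP, culture density cut under 30%, mutant RFP and density less affected; inactive means any of these conditions unmet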
# HepG2 cytotox: cytotoxicity in HepG2 cells, dose response, cytotoxicity control, cell-based, CellTiter-Glo luminescence, cherry-pick, set 4 | shares compounds with Ecoli rRNA inh | HepG2 viability, ATP luminescence, 72 h | activity change, negative = cytotoxicity, unspecified at 26 µM | 30 tested, under 10 active | AID 743480, 2014;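 active means compounds whose fitted half-maximal signal-loss concentration is at most twice their highest valid dose; inconclusive means flat curve with 30 to 70% signal loss, or poor fit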
# AID977621: growth inhibition of wild-type GFP E. coli, dose response, H69 mutant RFP, cherry-pick; shares compounds with Ecoli rRNA inh; activity change, negative = inhibition at 50 µM; E. coli wild-type GFP strain growth, fluorescence, 24 h; 1,900 tested, under 10 active;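 active means Wild-type ribosome reporter drop at least double the humanized mutant ribosome reporter drop, growth loss under a set limit; inconclusive means no clear call, values can overlap the other calls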;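 further: wild-type GFP and H69 mutant RFP strains grown together 50/50 in each well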
# AID977628: E. coli growth inhibition, wild-type GFP versus h24 humanized RFP strain, dose response, h24 mutant RFP vs wild-type GFP, cherry-pick | shares compounds with Ecoli rRNA inh | E. coli WT GFP strain growth, fluorescence, 24 h | activity change, negative = inhibition at 50 µM | 1,900 tested, under 10 active | AID 977628, 2014;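 active means compound lowering the normal-ribosome reporter at least twice as much as the humanized-ribosome reporter, growth loss under a set limit; inconclusive means no clear call, values can overlap the other calls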;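 further: wild-type GFP and h24 humanized RFP strains co-cultured 1 to 1 per well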
# Starred values were filed as active, the others as inactive; ? = inconclusive; nt = no result shown.
SMILES,MLL AF4-AF9 inh,E-selectin induc,ERAP1 HTS inh,SIRT5 block,S100A4 MyoIIA,Ecoli rRNA inh,AID977621,AID977628,others
O=C(NC1CCCC1)c1ccc([N+](=O)[O-])s1,0.0,-1.1,-3.0,-1.6,2.7,-20.4*,-17.2,-3.93,
COc1cc(/C=C2\C(=N)N3N=C(S(C)(=O)=O)SC3=NC2=O)cc(OC)c1OCCOc1cccc(C)c1,-23.8,nt,7.9,2.1,-1.3,-13.9,nt,nt,
C[C@]12C(=O)N(c3ccc(F)cc3)C(=O)N1[C@@H]1c3ccccc3OC[C@@H]1[C@H]2c1ccccc1,2.6,nt,-3.3,nt,-2.7,-24.8*,0.484,-14.6,
COc1ccccc1NC(=O)N1CCCCN2[C@H](CO)[C@H](c3ccc(-c4ccccc4)cc3)[C@H]2C1,8.0,nt,0.4,0.3,-12.2,nt,nt,nt,
O=C(NCc1ccccc1)c1nc(S(=O)(=O)Cc2ccccc2)ncc1Cl,2.3,0.4,-3.9,-1.2,-6.1,-24.1*,-23.6,-7.22,
COc1ccc(-c2cc(C(=O)Nc3ccc(C(N)=O)cc3)c3ccccc3n2)cc1OC,0.4,nt,-1.7,-3.0,-2.0,-25.9*,-8.47,-5.45,
COc1cc(CN2CC3(CCN(C(=O)Nc4c(C)noc4C)CC3)c3c([nH]c4cc(OC)ccc34)[C@H]2CO)cc(OC)c1,0.3,-0.5,-3.6,8.6,2.4,2.8,nt,nt,
CC(C)C#Cc1ccc2c(c1)O[C@@H](CN(C)S(=O)(=O)c1cn(C)cn1)[C@H](C)CN([C@@H](C)CO)S2(=O)=O,0.3,0.0,-0.4,-4.0,-7.6,-3.7,nt,nt,
CC(=O)Nc1cccc(NC(=O)CCN2C(=O)c3ccccc3S2(=O)=O)c1,-10.6,nt,-2.4,-0.8,2.2,-14.5*,?,-13.1,
CC(CCc1ccccc1)NC(=O)CNC(=O)COc1ccccc1 (centres undefined),0.1,1.2,-2.7,-1.0,-1.8,-13.6*,-15.5,nt,
CS(=O)(=O)c1ccc(Cl)c(NC(=O)COC(=O)c2c(Cl)cccc2Cl)c1,-1.5,0.5,-3.9,-4.6,1.2,-26.5*,-5.11,-7.13,
O=C1c2ccccc2C(=O)N1CCc1c[nH]c2ccccc12,4.6,5.5,-2.0,-3.7,-1.1,-20.7*,-6.8,nt,
Cc1cc(Br)c2nc(-c3ccc(Cl)cc3)c(Cc3cccc(Cl)c3)n2c1,-1.2,-3.8,nt,2.7,11.7,-18.9*,?,?,
O=C(Nc1cccc(Oc2ccc3c(c2)C(=O)NC3=O)c1)c1cccs1,4.7,nt,-7.1,1.7,1.7,-29.9*,-4.26,nt,
CCONc1ncnc2nonc12,-2.7,-5.9,9.5,0.9,-1.9,9.4,nt,nt,
CC(C)(C)CC(=O)Nc1ccccc1N1CCN(c2ccccc2)CC1,6.7,-1.5,-3.1,-0.8,-1.5,-19.4*,-18.1,-13.7,
CCOc1ccc(CCNC(=O)CN2C(=O)CCSc3ccccc32)cc1,1.1,nt,-3.8,-2.9,1.0,-20.4*,nt,?,
O=C(O)C[C@@H]1C[C@H]2c3cc(NC(=O)C4CCOCC4)ccc3O[C@H]2[C@@H](CO)O1,-1.3,0.3,-0.7,-4.7,-8.5,0.4,nt,nt,
Cc1cc(C)c(OCC(=O)OCC(=O)N2CCc3ccccc3C2)c(C)c1,-1.9,-0.3,-6.0,1.7,1.4,-15.8*,nt,-9.6,
CCOc1ccc2[nH]cc(S(=O)(=O)c3ccc(C)cc3)c(=O)c2c1,-6.4,1.7,0.3,0.3,1.0,4.0,nt,nt,
CCOc1ccccc1NC(=O)c1ccc2ccccc2c1,-8.1,0.5,-1.7,-1.2,-0.4,-25.0*,nt,?,HepG2 cytotox=2.55
CC(=O)Nc1ccc(Nc2nc(C)c([N+](=O)[O-])c(N(C)c3ccccc3)n2)cc1,12.0,4.3,4.0,0.7,-12.8,-43.9*,?,?,
C[C@@H]1CN([C@@H](C)CO)C(=O)c2cc(Br)cnc2O[C@@H]1CN(C)C(=O)C1CCC1,nt,6.2,nt,nt,nt,-0.2,nt,nt,
CC(C)(O)C(O)COc1c2ccoc2cc2oc(=O)ccc12 (centres undefined),-11.0,nt,0.5,-0.4,-0.9,2.3,nt,nt,
O=C(C[C@@H]1C[C@@H]2c3cc(NC(=O)NC4CCCC4)ccc3O[C@@H]2[C@H](CO)O1)NCc1ccccc1F,-0.7,0.0,-1.6,0.6,4.5,-1.0,nt,nt,
SMILES,MLL AF4-AF9 inh,E-selectin induc,ERAP1 HTS inh,SIRT5 block,S100A4 MyoIIA,Ecoli rRNA inh,AID977621,AID977628,others
O=C(Nc1ccc(F)c(Cl)c1)C1CC2CCC1C2 (centres undefined),-3.9,2.0,6.4,-1.9,-2.3,-28.1*,4.34,5.05,
COc1ccc(OC2C(=O)N(Cc3ccc4c(c3)OCO4)C2c2cccs2)cc1 (centres undefined),1.8,nt,-2.0,-4.4,3.1,-22.3*,-16.3,nt,
CCN(C(=O)c1cc2c(=O)n3ccccc3nc2n1C)C1CCCCC1,-6.8,nt,20.2,-52.5,5.0,-11.4,nt,nt,
CCCC(=O)Nc1ccc2c(c1)C(=O)N(C)[C@H]1CC[C@H](CC(=O)NCC3CC3)O[C@H]1CO2,-7.2,0.0,0.2,1.7,-0.6,0.1,nt,nt,
COc1ccc2nc(N3C(=O)C(O)=C(C(=O)c4ccco4)C3c3ccc(C)o3)sc2c1 (centres undefined),-0.9,3.5,7.3,5.4,4.7,-4.6,nt,nt,
COc1ccc2c3c([nH]c2c1)[C@H](CO)N(C(=O)C1CC1)CC31CN(Cc2nccs2)C1,1.8,0.2,2.8,1.4,-2.7,-0.3,nt,nt,
C[C@@H]1CCCCO[C@@H](CN(C)C(=O)Nc2ccccc2)[C@@H](C)CN([C@H](C)CO)C(=O)c2cc(NS(=O)(=O)c3cn(C)cn3)ccc2O1,0.3,-0.2,-0.2,-4.0,8.4,5.3,nt,nt,
C[C@@H]1CCCCO[C@@H](CN(C)CC2CC2)[C@@H](C)CN([C@H](C)CO)C(=O)c2cc(NC(=O)Nc3ccc4c(c3)OCO4)ccc2O1,19.2,0.0,0.2,-2.3,-31.2,5.9,nt,nt,
CNC[C@H]1Oc2ncc(-c3ccccc3C)cc2C(=O)N([C@@H](C)CO)C[C@H]1C,6.4,0.1,-0.7,8.3,2.2,4.9,nt,nt,
O=C(Nc1cccnc1)c1sc2cccc(F)c2c1Cl,-3.2,0.4,-1.0,-1.3,1.6,-19.9*,-8.16,-2.74,
C[C@H]1CCCCO[C@@H](CN(C)C(=O)Nc2ccc3c(c2)OCO3)[C@@H](C)CN([C@@H](C)CO)C(=O)c2cc(NS(=O)(=O)c3ccccc3)ccc2O1,2.9,-0.1,0.0,3.1,2.0,-0.4,nt,nt,

# Source: PubChem (Broad Institute)
